Drawing on ChEMBL document CHEMBL1158804, “Lupane triterpenoids from Maytenus species” (J Nat Prod, 2005), this text covers Activity and IC50 for seven compounds.

SMILES strings stand for the structures. Calls of active or inactive are those of the source. No cut-off for these calls is given here.

One test has as its system Escherichia coli. Put plainly: Antibacterial activity against Escherichia coli CECT 99 up to 40 ug/mL by broth microdilution method. It is filed as functional, organism-based. The gist of the method:
(§1)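 Compounds are dissolved in DMSO. The minimal inhibitory concentration is estimated by broth microdilution.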

Another test relates to HeLa. Put plainly: Cytotoxicity against human HeLa cells after 48 hrs by MTT assay. It is filed as functional, cell-based. The gist of the method: (§2)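 Monolayers are cultured in DMEM with 5% fetal calf serum and 1% penicillin-streptomycin at 37 °C, 5% CO2 and 90% humidity. Exponentially growing cells (2 × 10^4 cells/well) are exposed to a range of compound concentrations for 48 h at 37 °C. Viability is read by colorimetric MTT reduction.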

The subject of another test is Bacillus cereus. Put plainly: Antibacterial activity against Bacillus cereus CECT 496 up to 40 ug/mL by broth microdilution method. It is filed as functional, organism-based. The gist of the method:
as §1

Another test relates to Salmonella. Kind of test: Antibacterial activity against Salmonella sp. CECT 456 up to 40 ug/mL by broth microdilution method. The class given is functional, organism-based. The gist of the method: as §1
A further test has as its system Vero. Kind of test: Cytotoxicity against african green monkey Vero cells after 48 hrs by MTT assay. It is filed as cell-based. Conditions: Chlorocebus sabaeus. The procedure, abridged: as §2
The test system of a further test is HEp-2. Kind of test: Cytotoxicity against human Hep2 cells after 48 hrs by MTT assay. The class given is functional, cell-based. The note with it: HEp-2, 48 h. The procedure, abridged:
as §2

For the next test, the system named is Bacillus subtilis. Put plainly: Antibacterial activity against Bacillus subtilis CECT 39 up to 40 ug/mL by broth microdilution method. The class given is functional, organism-based. The procedure, abridged: as §1
The next test has as its system Proteus mirabilis. Put plainly: Antibacterial activity against Proteus mirabilis CECT170 up to 40 ug/mL by broth microdilution method. The class given is functional, organism-based. The procedure, abridged: as §1
Test [1] deals with Mycolicibacterium smegmatis. Put plainly: Antibacterial activity against Mycobacterium smegmatis CECT 3032 up to 40 ug/mL by broth microdilution method. The class given is functional, organism-based. The procedure, abridged:
as §1

The test system of a further test is Enterococcus faecalis. Kind of test: Antibacterial activity against Enterococcus faecalis CECT 795 up to 40 ug/mL by broth microdilution method. The class given is functional, organism-based. The gist of the method: as §1
For the next test, the system named is Bacillus pumilus. Put plainly: Antibacterial activity against Bacillus pumilus CECT 29 up to 40 ug/mL by broth microdilution method. It is filed as functional, organism-based. The procedure, abridged: as §1
The test system of test [2] is Staphylococcus saprophyticus. Put plainly: Antibacterial activity against Staphylococcus saprophyticus CECT 235 up to 40 ug/mL by broth microdilution method. The class given is functional, organism-based. The gist of the method:
as §1

The subject of another test is Priestia megaterium. Put plainly: Antibacterial activity against Bacillus megaterium CECT 44 up to 40 ug/mL by broth microdilution method. The class given is functional, organism-based. The gist of the method: as §1
The next test deals with Candida albicans. Kind of test: Antifungal activity against Candida albicans UBC1 up to 40 ug/mL by broth microdilution method. The class given is functional, organism-based. The procedure, abridged: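 The yeast is grown on Sabouraud agar at 37 °C. Compounds are dissolved in DMSO, and the minimal inhibitory concentration is estimated by broth microdilution.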
The next test concerns Staphylococcus aureus. Put plainly: Antibacterial activity against Staphylococcus aureus ATCC 6538 up to 40 ug/mL by broth microdilution method. The class given is functional, organism-based. The procedure, abridged: as §1
The test system of another test is Pseudomonas aeruginosa. Kind of test: Antibacterial activity against Pseudomonas aeruginosa AK 958 up to 40 ug/mL by broth microdilution method. It is filed as functional, organism-based. The gist of the method:
as §1

In test [3] the test system is Staphylococcus epidermidis. Kind of test: Antibacterial activity against Staphylococcus epidermidis CECT 232 up to 40 ug/mL by broth microdilution method. The class given is functional, organism-based. The procedure, abridged:
as §1

Consider `C=C(C)[C@@H]1CC[C@@]2(C)[C@H]1[C@@H]1CC[C@@H]3[C@@]4(C)CCC(=O)C(C)(C)[C@@H]4[C@H](O)C[C@@]3(C)[C@]1(C)C[C@@H]2O` [RESINONE], for which the outcome (with Escherichia coli; with Bacillus cereus; in the test with Salmonella; with Bacillus subtilis; in the test on Proteus mirabilis; in test [1]) was inactive. In addition, the result (with Enterococcus faecalis; with Bacillus pumilus; in test [2]; in the test on Priestia megaterium; in the test on Candida albicans; in the test with Staphylococcus aureus) was inactive. Also, the result (in the test on Pseudomonas aeruginosa; in [3]) was inactive. Besides, the IC50 in the test on HeLa, with Vero and in the test with HEp-2 was over 10 µg/mL throughout.

Turning to `C=C(C)[C@@H]1CC[C@]2(CO)CC[C@]3(C)[C@H](C[C@@H](O)[C@@H]4[C@@]5(C)CC[C@@H](O)C(C)(C)[C@@H]5CC[C@]43C)[C@@H]12`, the outcome (in the test with Escherichia coli; in the test on Bacillus cereus; with Salmonella; in the test with Bacillus subtilis; with Proteus mirabilis; in test [1]) was inactive. Moreover, the outcome (with Enterococcus faecalis; in the test on Bacillus pumilus; in test [2]; in the test on Priestia megaterium; in the test with Candida albicans; with Staphylococcus aureus) was inactive. In addition, the result (in the test on Pseudomonas aeruginosa; in [3]) was inactive. The IC50 in the test on HeLa, in the test on Vero and in the test with HEp-2 was over 10 µg/mL each time.

Consider `C=C(C)[C@@H]1CC[C@]2(CO)CC[C@]3(C)[C@H](CC[C@@H]4[C@@]5(C)CCC(=O)C(C)(C)[C@@H]5CC[C@]43C)[C@@H]12` [BETULONE], for which the result (with Escherichia coli; in the test on Bacillus cereus; in the test with Salmonella; in the test with Bacillus subtilis; in the test with Proteus mirabilis; in test [1]) was inactive. In addition, the result (in the test with Enterococcus faecalis; with Bacillus pumilus; in test [2]; with Priestia megaterium; with Candida albicans; in the test on Staphylococcus aureus) was inactive. Besides, the outcome (with Pseudomonas aeruginosa; in [3]) was inactive. Also, the IC50 with HeLa, in the test on Vero and with HEp-2 was over 10 µg/mL in each case.

In the case of `C=C(C)[C@@H]1CC[C@]2(CO)CC[C@]3(C)[C@H](CC[C@@H]4[C@@]5(C)CC[C@H](OC(=O)/C=C/c6ccc(O)c(O)c6)C(C)(C)[C@@H]5CC[C@]43C)[C@@H]12`, the outcome (in the test on Escherichia coli; with Bacillus cereus; in the test with Salmonella; with Bacillus subtilis; in the test on Proteus mirabilis; in test [1]) was inactive. Besides, the result (in the test on Enterococcus faecalis; in the test with Bacillus pumilus; in [2]; in the test with Priestia megaterium; in the test with Candida albicans; in the test with Staphylococcus aureus) was inactive. Further, the outcome (in the test on Pseudomonas aeruginosa; in test [3]) was inactive. For the same compound, the IC50 in the test on HeLa, in the test with Vero and in the test on HEp-2 was over 10 µg/mL throughout.

On to `C=C(C)[C@@H]1CC[C@]2(CO)CC[C@]3(C)[C@@H](CC[C@@H]4[C@@]5(C)CCC(=O)C(C)(C)[C@@H]5[C@H](O)C[C@]43C)[C@@H]12`, for which the result (with Escherichia coli; in the test on Bacillus cereus; in the test with Salmonella; in the test with Bacillus subtilis; in the test with Proteus mirabilis; in test [1]) was inactive. Further, the outcome (in the test with Enterococcus faecalis; with Bacillus pumilus; in test [2]; in the test with Priestia megaterium; in the test with Candida albicans; in the test on Staphylococcus aureus) was inactive. Further, the result (with Pseudomonas aeruginosa; in [3]) was inactive. The IC50 with HeLa, with Vero and with HEp-2 was over 10 µg/mL in each case.

For the compound `C=C(C)[C@@H]1CC[C@]2(C)CC[C@]3(C)[C@@H](CC[C@@H]4[C@@]5(C)[C@H](O)CC(=O)C(C)(C)[C@@H]5CC[C@]43C)[C@@H]12` [GLOCHIDONOL], the result (in the test with Escherichia coli; with Bacillus cereus; with Salmonella; with Bacillus subtilis; in the test with Proteus mirabilis; in [1]) was inactive. The result (in the test on Enterococcus faecalis; in the test on Bacillus pumilus; in [2]; in the test on Priestia megaterium; in the test on Candida albicans; in the test on Staphylococcus aureus) was inactive. The result (in the test on Pseudomonas aeruginosa; in test [3]) was inactive. The IC50 with HeLa, in the test on Vero and in the test with HEp-2 was under 10 µg/mL throughout.

Regarding `C=C(C)[C@@H]1CC[C@]2(CO)CC[C@]3(C)[C@H](CC[C@@H]4[C@@]5(C)CC[C@@H](O)C(C)(C)[C@@H]5CC[C@]43C)[C@@H]12` [3-EPI-BETULIN], the result (with Escherichia coli; in the test with Bacillus cereus; in the test on Salmonella; in the test with Bacillus subtilis; in the test with Proteus mirabilis; in test [1]) was inactive. Besides, the outcome (in the test on Enterococcus faecalis; with Bacillus pumilus; in [2]; in the test with Priestia megaterium; with Candida albicans; in the test with Staphylococcus aureus) was inactive. The result (in the test with Pseudomonas aeruginosa; in test [3]) was inactive. Besides, the IC50 in the test on HeLa, in the test with Vero and in the test on HEp-2 was over 10 µg/mL in each case.
